How the values were obtained:
[1] = biological target: T1, Serine/threonine-protein kinase ULK2 (Homo sapiens, UniProt Q8IYT8); assay: Inhibition of SUMO-tagged ULK2 (unknown origin) kinase domain expressed in KRX cells using [32P]-gamma-ATP and myelin basic protein substrate incubated for 7 mins; assay type: single protein
T1 sequence (Q8IYT8 whole entry): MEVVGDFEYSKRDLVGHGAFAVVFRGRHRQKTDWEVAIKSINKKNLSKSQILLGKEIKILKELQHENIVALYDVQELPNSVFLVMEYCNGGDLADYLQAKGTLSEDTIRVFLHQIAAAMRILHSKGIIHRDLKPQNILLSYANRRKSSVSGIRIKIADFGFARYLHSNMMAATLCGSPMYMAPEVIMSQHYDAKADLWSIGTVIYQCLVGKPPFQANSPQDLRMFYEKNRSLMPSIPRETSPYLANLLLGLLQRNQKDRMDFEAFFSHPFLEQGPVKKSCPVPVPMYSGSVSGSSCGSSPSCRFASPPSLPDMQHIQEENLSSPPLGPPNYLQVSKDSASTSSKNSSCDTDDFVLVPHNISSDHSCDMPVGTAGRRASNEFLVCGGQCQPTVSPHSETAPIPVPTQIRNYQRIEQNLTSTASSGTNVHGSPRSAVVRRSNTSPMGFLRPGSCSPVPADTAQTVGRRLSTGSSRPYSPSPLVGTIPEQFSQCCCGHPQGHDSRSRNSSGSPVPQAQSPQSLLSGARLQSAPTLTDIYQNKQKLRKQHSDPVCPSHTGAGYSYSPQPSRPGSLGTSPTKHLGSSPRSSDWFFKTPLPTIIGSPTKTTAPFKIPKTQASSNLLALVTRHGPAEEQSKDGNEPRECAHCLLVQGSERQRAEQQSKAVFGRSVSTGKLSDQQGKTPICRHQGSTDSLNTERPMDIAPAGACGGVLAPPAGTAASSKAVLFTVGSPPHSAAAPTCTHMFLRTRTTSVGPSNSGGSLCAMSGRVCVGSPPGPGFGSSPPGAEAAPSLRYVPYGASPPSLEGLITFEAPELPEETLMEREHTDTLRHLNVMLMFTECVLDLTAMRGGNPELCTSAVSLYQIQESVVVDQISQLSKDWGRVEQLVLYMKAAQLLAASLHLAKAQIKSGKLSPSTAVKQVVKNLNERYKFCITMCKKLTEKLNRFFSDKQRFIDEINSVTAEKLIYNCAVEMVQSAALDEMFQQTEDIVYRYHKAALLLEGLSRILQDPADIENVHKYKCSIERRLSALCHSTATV
In short: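 Enzyme at 5 nM with 50 µM cold ATP, 0.05 µCi/µl 32P-γ-ATP and 20 µM myelin basic protein as substrate. Reactions were spotted onto nitrocellulose, washed three times in 1% phosphoric acid, dried and imaged by phosphorimager. IC50 from curve fitting; duplicate.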

[2] = biological target: T2, 3-phosphoinositide-dependent protein kinase 1 (Homo sapiens, UniProt O15530); assay: Inhibition of recombinant PDK1 (unknown origin) using PDK1tide substrate incubated for 7 mins
T2 sequence (O15530 whole entry): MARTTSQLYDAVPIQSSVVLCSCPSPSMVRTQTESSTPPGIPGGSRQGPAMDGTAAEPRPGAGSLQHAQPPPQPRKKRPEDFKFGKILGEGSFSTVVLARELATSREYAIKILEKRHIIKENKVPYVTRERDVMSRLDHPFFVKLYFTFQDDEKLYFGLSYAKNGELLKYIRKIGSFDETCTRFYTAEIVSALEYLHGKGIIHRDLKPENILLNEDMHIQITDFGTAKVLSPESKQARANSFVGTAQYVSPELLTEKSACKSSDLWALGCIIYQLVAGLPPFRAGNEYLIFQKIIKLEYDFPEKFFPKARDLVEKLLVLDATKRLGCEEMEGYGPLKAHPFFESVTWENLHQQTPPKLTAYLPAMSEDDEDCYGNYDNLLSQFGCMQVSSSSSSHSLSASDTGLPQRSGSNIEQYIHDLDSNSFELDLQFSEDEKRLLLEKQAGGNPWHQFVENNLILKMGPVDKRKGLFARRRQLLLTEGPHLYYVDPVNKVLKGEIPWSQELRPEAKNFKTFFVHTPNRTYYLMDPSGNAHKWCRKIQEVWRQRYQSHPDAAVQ
In short: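 Recombinant PDK1 at 5 nM with 50 µM synthetic PDK1tide in 50 mM HEPES pH 7.5, 10 mM MgCl2, 1 mg/ml BSA, 0.02% Triton-X and 50 µM DTT. Stopped after 7 min by spotting onto nitrocellulose, washed three times in 1% phosphoric acid and phosphorimaged. IC50 from curve fitting; duplicate.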

[3] = biological target: Glycogen synthase kinase-3 beta (Homo sapiens) (UniProt P49841); assay: Inhibition of GSK3beta (unknown origin) at 250 nM by radioactive filter-binding assay
In short: (§1)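 Panel profiling of one compound against 50 kinases, carried out in duplicate at the International Centre for Protein Kinase Profiling. Radioactive filter-binding format.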

[4] = biological target: Tyrosine-protein kinase BTK (Homo sapiens) (UniProt Q06187); assay: Inhibition of BTK (unknown origin) at 250 nM by radioactive filter-binding assay; in short: as §1
[5] = biological target: Serine/threonine-protein kinase TBK1 (Homo sapiens) (UniProt Q9UHD2); assay: Inhibition of TBK1 (unknown origin) at 250 nM by radioactive filter-binding assay; in short: as §1
[6] = biological target: Serine/threonine-protein kinase Chk2 (Homo sapiens) (UniProt O96017); assay: Inhibition of CHK2 (unknown origin) at 250 nM by radioactive filter-binding assay; in short: as §1
[7] = biological target: Tyrosine-protein kinase JAK2 (Homo sapiens) (UniProt O60674); assay: Inhibition of JAK2 (unknown origin) at 250 nM by radioactive filter-binding assay; in short: as §1
[8] = biological target: AMP-activated protein kinase, AMPK (Homo sapiens) (UniProt P54646+O43741+P54619+Q9UGJ0+Q9Y478+Q13131+Q9UGI9); assay: Inhibition of AMPK (unknown origin) at 250 nM by radioactive filter-binding assay; assay type: protein-complex assay; in short: as §1
[9] = biological target: Serine/threonine-protein kinase TBK1 (Homo sapiens) (UniProt Q9UHD2); assay: Inhibition of TBK1 (unknown origin) at 2 uM by radioactive filter-binding assay; in short: as §1
[10] = biological target: Serine/threonine-protein kinase PAK 4 (Homo sapiens) (UniProt O96013); assay: Inhibition of PAK4 (unknown origin) at 2 uM by radioactive filter-binding assay; in short: as §1
[11] = biological target: Interleukin-1 receptor-associated kinase 4 (Homo sapiens) (UniProt Q9NWZ3); assay: Inhibition of IRAK4 (unknown origin) at 2 uM by radioactive filter-binding assay; in short: as §1
[12] = biological target: Dual specificity mitogen-activated protein kinase kinase 1 (Homo sapiens) (UniProt Q02750); assay: Inhibition of MKK1 (unknown origin) at 2 uM by radioactive filter-binding assay; in short: as §1
[13] = biological target: Mitogen-activated protein kinase kinase kinase 7 (Homo sapiens) (UniProt O43318); assay: Inhibition of TAK1 (unknown origin) at 2 uM by radioactive filter-binding assay; in short: as §1
[14] = biological target: MAP/microtubule affinity-regulating kinase 3 (Homo sapiens) (UniProt P27448); assay: Inhibition of MARK3 (unknown origin) at 2 uM by radioactive filter-binding assay; in short: as §1
[15] = biological target: Serine/threonine-protein kinase D1 (Homo sapiens) (UniProt Q15139); assay: Inhibition of PKD1 (unknown origin) at 2 uM by radioactive filter-binding assay; in short: as §1
Sequence of Serine/threonine-protein kinase D1 (Homo sapiens) (Q15139 whole entry): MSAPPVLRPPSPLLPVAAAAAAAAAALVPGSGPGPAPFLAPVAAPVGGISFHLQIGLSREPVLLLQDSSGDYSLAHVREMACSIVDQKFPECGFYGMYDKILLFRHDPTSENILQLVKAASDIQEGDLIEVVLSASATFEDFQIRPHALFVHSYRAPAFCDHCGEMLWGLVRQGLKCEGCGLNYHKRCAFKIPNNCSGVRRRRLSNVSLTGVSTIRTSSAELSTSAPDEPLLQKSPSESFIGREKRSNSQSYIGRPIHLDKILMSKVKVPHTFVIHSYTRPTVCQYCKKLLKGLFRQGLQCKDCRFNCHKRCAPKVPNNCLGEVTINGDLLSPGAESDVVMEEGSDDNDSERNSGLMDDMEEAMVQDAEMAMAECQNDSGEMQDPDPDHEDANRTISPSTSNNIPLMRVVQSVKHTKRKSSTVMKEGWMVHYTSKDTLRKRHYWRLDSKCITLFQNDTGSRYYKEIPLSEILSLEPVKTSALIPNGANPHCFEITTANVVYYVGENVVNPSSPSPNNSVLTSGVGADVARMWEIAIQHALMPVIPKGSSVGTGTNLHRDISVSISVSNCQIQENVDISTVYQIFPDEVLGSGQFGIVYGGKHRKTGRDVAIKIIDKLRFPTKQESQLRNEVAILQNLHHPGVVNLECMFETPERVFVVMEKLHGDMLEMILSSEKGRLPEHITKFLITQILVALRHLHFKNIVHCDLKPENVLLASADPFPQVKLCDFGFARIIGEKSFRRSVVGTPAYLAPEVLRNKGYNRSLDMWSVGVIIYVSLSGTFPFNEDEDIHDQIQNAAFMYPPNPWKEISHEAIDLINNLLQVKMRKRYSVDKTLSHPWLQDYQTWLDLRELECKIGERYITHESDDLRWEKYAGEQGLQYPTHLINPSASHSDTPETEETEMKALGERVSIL

Sequence of Serine/threonine-protein kinase TBK1 (Homo sapiens) (Q9UHD2 whole entry): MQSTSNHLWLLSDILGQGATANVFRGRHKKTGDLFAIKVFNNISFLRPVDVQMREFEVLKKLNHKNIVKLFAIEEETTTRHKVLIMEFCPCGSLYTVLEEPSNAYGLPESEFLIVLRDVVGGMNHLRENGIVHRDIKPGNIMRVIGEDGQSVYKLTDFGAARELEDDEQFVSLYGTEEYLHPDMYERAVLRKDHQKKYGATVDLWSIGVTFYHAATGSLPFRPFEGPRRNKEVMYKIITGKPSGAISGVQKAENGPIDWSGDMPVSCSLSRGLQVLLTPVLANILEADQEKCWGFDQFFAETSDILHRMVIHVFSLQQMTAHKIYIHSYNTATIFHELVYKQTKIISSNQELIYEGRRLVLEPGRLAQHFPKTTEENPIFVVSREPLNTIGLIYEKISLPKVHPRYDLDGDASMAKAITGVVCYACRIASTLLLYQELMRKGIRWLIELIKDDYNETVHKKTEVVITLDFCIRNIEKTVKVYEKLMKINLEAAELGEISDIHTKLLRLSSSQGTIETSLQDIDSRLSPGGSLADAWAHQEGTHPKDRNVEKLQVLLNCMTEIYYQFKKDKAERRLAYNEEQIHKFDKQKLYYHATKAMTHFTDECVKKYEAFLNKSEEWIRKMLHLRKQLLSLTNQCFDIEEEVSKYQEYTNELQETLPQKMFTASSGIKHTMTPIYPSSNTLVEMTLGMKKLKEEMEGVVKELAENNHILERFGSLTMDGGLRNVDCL
Sequence of Tyrosine-protein kinase JAK2 (Homo sapiens) (O60674 whole entry): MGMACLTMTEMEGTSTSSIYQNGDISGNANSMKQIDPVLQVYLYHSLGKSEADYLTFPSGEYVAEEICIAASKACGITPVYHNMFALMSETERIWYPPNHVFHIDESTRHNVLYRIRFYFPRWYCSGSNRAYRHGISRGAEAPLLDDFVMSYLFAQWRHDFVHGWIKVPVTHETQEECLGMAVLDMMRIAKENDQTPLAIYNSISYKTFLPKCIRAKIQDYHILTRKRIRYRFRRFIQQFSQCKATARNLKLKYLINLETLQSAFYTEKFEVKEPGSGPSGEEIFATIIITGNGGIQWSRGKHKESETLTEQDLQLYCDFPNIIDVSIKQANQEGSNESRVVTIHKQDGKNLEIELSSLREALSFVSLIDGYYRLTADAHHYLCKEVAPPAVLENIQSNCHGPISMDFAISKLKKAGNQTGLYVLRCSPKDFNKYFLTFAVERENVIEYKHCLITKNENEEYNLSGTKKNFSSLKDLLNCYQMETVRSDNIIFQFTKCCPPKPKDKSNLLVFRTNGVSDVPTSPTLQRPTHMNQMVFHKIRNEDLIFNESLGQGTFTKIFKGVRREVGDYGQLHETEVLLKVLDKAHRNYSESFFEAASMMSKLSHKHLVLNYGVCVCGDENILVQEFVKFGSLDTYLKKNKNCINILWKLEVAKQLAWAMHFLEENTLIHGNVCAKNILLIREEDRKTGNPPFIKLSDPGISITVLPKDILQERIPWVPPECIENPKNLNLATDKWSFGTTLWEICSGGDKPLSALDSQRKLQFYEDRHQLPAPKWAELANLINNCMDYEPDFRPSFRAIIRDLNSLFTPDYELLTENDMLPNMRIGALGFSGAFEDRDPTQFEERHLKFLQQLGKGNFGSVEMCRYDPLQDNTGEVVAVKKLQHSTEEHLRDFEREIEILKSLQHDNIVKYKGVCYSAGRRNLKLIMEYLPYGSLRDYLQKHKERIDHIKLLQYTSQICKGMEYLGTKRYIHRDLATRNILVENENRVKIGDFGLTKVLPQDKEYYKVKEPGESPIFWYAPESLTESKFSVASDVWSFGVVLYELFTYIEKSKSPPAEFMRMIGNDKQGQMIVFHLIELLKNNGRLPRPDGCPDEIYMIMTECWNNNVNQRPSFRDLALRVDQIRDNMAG
Sequence of Interleukin-1 receptor-associated kinase 4 (Homo sapiens) (Q9NWZ3 whole entry): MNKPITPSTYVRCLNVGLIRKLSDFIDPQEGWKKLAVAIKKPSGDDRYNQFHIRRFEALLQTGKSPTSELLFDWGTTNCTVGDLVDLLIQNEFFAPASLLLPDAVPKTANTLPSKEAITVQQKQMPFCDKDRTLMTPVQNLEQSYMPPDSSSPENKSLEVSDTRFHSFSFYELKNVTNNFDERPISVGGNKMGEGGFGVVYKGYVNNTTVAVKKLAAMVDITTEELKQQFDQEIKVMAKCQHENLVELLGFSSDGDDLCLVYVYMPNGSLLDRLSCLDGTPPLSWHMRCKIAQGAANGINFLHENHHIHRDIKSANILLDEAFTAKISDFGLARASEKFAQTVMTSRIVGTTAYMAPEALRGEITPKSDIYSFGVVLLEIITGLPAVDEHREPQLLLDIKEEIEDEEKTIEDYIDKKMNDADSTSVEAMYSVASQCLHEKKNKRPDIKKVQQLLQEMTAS
Sequence of Dual specificity mitogen-activated protein kinase kinase 1 (Homo sapiens) (Q02750 whole entry): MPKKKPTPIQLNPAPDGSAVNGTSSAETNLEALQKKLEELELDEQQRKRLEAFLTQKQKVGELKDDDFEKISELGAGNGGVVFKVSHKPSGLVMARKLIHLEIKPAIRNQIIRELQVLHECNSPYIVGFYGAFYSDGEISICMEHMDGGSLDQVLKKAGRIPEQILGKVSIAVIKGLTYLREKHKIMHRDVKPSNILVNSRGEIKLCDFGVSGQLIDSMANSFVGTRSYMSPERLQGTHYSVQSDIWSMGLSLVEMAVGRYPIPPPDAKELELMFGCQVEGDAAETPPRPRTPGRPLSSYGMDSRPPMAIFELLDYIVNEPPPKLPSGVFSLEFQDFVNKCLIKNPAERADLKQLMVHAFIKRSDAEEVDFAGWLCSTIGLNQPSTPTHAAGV
Sequence of Serine/threonine-protein kinase Chk2 (Homo sapiens) (O96017 whole entry): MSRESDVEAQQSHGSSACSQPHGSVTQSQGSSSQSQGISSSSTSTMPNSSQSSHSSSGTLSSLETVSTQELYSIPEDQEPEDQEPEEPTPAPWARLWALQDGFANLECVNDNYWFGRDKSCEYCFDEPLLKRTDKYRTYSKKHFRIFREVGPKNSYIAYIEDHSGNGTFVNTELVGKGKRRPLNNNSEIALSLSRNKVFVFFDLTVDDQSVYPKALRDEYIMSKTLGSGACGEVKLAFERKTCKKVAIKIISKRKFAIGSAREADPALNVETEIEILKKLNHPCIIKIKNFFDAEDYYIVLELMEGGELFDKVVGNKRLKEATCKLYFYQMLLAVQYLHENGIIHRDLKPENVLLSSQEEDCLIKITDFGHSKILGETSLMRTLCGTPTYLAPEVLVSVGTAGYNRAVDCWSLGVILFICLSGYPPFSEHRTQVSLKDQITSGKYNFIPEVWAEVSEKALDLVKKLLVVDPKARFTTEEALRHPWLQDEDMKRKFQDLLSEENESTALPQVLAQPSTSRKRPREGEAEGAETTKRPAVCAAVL
Sequence of Tyrosine-protein kinase BTK (Homo sapiens) (Q06187 whole entry): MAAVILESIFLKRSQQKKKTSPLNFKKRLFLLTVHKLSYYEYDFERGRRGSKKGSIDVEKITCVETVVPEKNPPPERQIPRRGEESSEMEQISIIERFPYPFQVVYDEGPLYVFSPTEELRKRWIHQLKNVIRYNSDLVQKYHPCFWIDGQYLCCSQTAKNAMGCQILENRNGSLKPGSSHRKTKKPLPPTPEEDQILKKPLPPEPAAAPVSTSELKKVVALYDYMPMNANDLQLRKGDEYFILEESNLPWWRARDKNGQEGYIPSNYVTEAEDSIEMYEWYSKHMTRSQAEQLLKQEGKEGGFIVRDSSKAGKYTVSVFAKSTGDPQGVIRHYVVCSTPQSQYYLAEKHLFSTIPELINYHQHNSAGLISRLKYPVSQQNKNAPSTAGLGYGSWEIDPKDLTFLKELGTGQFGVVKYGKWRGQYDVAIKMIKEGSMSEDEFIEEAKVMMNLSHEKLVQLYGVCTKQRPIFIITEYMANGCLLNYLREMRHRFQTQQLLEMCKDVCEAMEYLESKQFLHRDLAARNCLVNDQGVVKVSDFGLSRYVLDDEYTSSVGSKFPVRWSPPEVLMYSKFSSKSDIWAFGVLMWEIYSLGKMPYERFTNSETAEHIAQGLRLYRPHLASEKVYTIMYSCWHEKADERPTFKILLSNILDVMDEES

| IC50 [1] | IC50 [2] | inhibition [3] | inhibition [4] | inhibition [5] | inhibition [6] | inhibition [7] | inhibition [8] | inhibition [9] | inhibition [10] | inhibition [11] | inhibition [12] | inhibition [13] | inhibition [14] | inhibition [15] | Structure (SMILES) |
| --- | --- | --- | --- | --- | --- | --- | --- | --- | --- | --- | --- | --- | --- | --- | --- |
| 13 nM | 420 nM | > 80% | > 80% | > 80% | > 80% | > 80% | > 80% | – | – | – | – | – | – | – | c1ccc2c(Nc3cc(C4CCC4)[nH]n3)nc(Nc3ccc4[nH]cnc4c3)nc2c1 |
| 360 nM | 710 nM | – | – | – | – | – | – | > 80% | > 80% | > 80% | > 80% | > 80% | > 80% | > 80% | NCCCNc1nc(Nc2cccc(NC(=O)N3CCCC3)c2)ncc1I |

Source: ChEMBL document CHEMBL3603808, “Discovery and structure of a new inhibitor scaffold of the autophagy initiating kinase ULK1” (Bioorg Med Chem, 2015)
